The source made the active and inactive calls. No cut-off for these calls is given here.
What was measured:
Bos taurus [1] = species: Bos taurus; assay: Inhibition of [3H]colchicine binding to bovine brain tubulin at 0.5 uM relative to control; format: tissue-based
In short: (§1)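 [3H]colchicine binding to purified tubulin, with tubulin at 0.5 µM and colchicine at 5 µM. Compounds tested at 5 and 0.5 µM. CA-4 was run in contemporaneous experiments for comparison.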

HeLa [2] = assay: Induction of cell cycle arrest at G2/M phase in human HeLa cells assessed as increase in cyclin B1 expression after 24 to 48 hrs by Western blot analysis; format: functional, cell-based; conditions: dose 10-50 nM, time 24-48 hrs
In short: (§2)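 HeLa cells treated 24 or 48 h, then washed in cold PBS and lysed in 0.1% Triton X-100/RNase A at 0 °C. Lysates were cleared at 15,000 x g. 10 µg protein was run on SDS-PAGE and blotted to PVDF, blocked in 5% BSA, and probed 2 h at room temperature with primary antibodies. HRP secondary and ECL detection followed; β-actin reprobe served as loading control.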

HeLa [3] = assay: Induction of apoptosis in human HeLa cells assessed as increase in bcl-2 phosphorylation at 10 nM after 24 hrs by Western blot analysis; format: functional, cell-based; in short: as §2
HUVEC [4] = assay: Antivascular activity against HUVEC assessed as inhibition of capillary like tube formation at 10 nM incubated for 1 hr by matrigel based assay; format: functional, cell-based; conditions: Homo sapiens
In short: (§3)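 HUVECs used at passages 1–6 in M200 with low-serum growth supplement. 6 x 10^4 cells seeded on gelled Matrigel (37 °C, 30 min) and left 6 h to form tubes. Preformed networks then treated 1 h at 10 or 100 nM and photographed at five fields per well. Image analysis gave segment length, mesh area and number, covered area and branch points; three independent experiments.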

HeLa [5] = assay: Downregulation of BubR1 expression in human HeLa cells at 10 nM after 48 hrs by Western blot analysis; format: functional, cell-based; in short: as §2
Jurkat = assay: Potency index, ratio of CA-4 IC50 to compound IC50 for human Jurkat cells assessed as inhibition of cell growth; format: functional
HeLa [6] = assay: Downregulation of MAD-2 expression in human HeLa cells at 10 nM after 24 hrs by Western blot analysis; format: functional, cell-based; in short: as §2
SEM cells = assay: Antiproliferative activity against human SEM cells assessed as inhibition of cell growth; format: functional, cell-based
In short: (§4)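 Compounds from 10 mM DMSO stocks; final DMSO ≤0.25%. Growth inhibition of cancer cell lines read from dose-response curves; IC50 as mean ± SEM of at least three independent experiments.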

HUVEC [7] = assay: Antivascular activity against HUVEC assessed as effect on meshes area in preformed capillary like tube network at 10 nM incubated for 1 hr by imaging analysis; format: functional, cell-based; conditions: Homo sapiens; in short: as §3
HeLa [8] = assay: Induction of microtubule network depolymerization in human HeLa cells assessed as appearance of disorganised microtubules at 50 nM after 24 hrs by immunofluorescence staining based confocal microscopic analysis; format: cell-based
In short: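 HeLa cells treated 24 h at 10, 50 or 100 nM. They were then fixed in cold 4% formaldehyde for 15 min and stained with anti-β-tubulin for 2 h at room temperature. Alexa 488 secondary and DAPI counterstain followed; imaged by confocal microscopy at 20X.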

HeLa [9] = assay: Induction of apoptosis in human HeLa cells assessed as early apoptotic cells at 10 nM measured after 48 hrs by Annexin V-FITC/propidium iodide staining based flow cytometry (reference value: 2.1 %); format: functional
[10] = Toxicity in C57BL/6 mouse implanted with mouse E0771 cells assessed as reduction in body weight at 15 mg/kg, ip administered every other day; format: organism-based; conditions: in vivo
In short: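 Seven-week-old female C57BL/6 mice received 4 × 10^5 E0771 cells orthotopically into the mammary fat pad. Once tumors were palpable, mice were randomized and given ip injections every other day (15 or 5 mg/kg, or vehicle DMSO; CA-4P 30 mg/kg as reference). Body weight was followed during treatment; n = 5 mice/group.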

HUVEC [11] = assay: Antivascular activity against HUVEC assessed as inhibition of capillary like tube formation at 100 nM incubated for 1 hr by matrigel based assay; format: functional, cell-based; conditions: Homo sapiens; in short: as §3
HUVEC [12] = assay: Antivascular activity against HUVEC assessed as effect on segment length in preformed capillary like tube network at 10 nM incubated for 1 hr by imaging analysis; format: functional, cell-based; conditions: Homo sapiens; in short: as §3
HL-60 = assay: Antiproliferative activity against human HL-60 cells assessed as inhibition of cell growth; format: functional, cell-based
In short: (§5)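 Growth inhibition of cancer cell lines read from dose-response curves; IC50 as mean ± SEM of at least three independent experiments.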

Daoy = assay: Antiproliferative activity against human Daoy cells assessed as inhibition of cell growth; format: functional, cell-based; in short: as §4
HeLa [13] = assay: Induction of mitochondrial membrane potential loss in human HeLa cells assessed as cells with polarized mitochondrial membrane at 10 nM after 48 hrs by JC-1 dye-based flow cytometric analysis (reference value: 94.3 %); format: functional
[14] = Cytotoxicity against PHA-stimulated human PBL assessed as inhibition of cell growth; format: cell-based; conditions: PHA-stimulated peripheral blood lymphocytes (PBL)
In short: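 Peripheral blood lymphocytes from healthy donors, tested either unstimulated or stimulated with PHA; DMSO ≤0.25% final. Values are mean ± SEM of three separate experiments.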

HeLa [15] = assay: Induction of apoptosis in human HeLa cells assessed as increase in PARP cleavage at 10 nM after 48 hrs by Western blot analysis; format: functional, cell-based; in short: as §2
EO771 = assay: Antitumor activity against mouse E0771 cells implanted in ip dosed C57BL/6 mouse assessed as reduction tumor growth administered every other day; format: functional, organism-based; conditions: dose 5-15 mg/kg
In short: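 Seven-week-old female C57BL/6 mice received 4 x 10^5 E0771 cells orthotopically in the mammary fat pad and were randomized once tumors were palpable. Dosing was ip every other day at 5 or 15 mg/kg, with DMSO vehicle in 100 µL. Caliper volume was V=(D×d²)/2, and tumor weight was taken at endpoint; n=5/group. Analysis used two-way ANOVA with Bonferroni.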

[16] = Cytotoxicity against normal human astrocytes assessed as inhibition of cell growth; format: cell-based, Astrocyte
HeLa [17] = assay: Induction of apoptosis in human HeLa cells assessed as increase in bcl-2 phosphorylation at 10 nM after 48 hrs by Western blot analysis; format: functional, cell-based; in short: as §2
HeLa [18] = assay: Induction of mitochondrial membrane potential loss in human HeLa cells assessed as cells with depolarized mitochondrial membrane at 10 nM after 24 hrs by JC-1 dye-based flow cytometric analysis (reference value: 5.7 %); format: functional
HeLa [19] = assay: Induction of apoptosis in human HeLa cells assessed as increase in PARP cleavage at 10 nM after 24 hrs by Western blot analysis; format: functional, cell-based; in short: as §2
HeLa [20] = assay: Induction of apoptosis in human HeLa cells assessed as viable cells at 10 nM measured after 48 hrs by Annexin V-FITC/propidium iodide staining based flow cytometry (reference value: 89.57 %); format: functional; conditions: read-out: Activity
[21] = Cytotoxicity against mouse E0771 cells assessed as cell growth inhibition after 72 hrs by MTT assay; format: functional; conditions: EO771
HeLa [22] = assay: Induction of apoptosis in human HeLa cells assessed as necrotic cells at 10 nM measured after 24 hrs by Annexin V-FITC/propidium iodide staining based flow cytometry (reference value: 2.26 %); format: functional
HeLa [23] = assay: Downregulation of BubR1 expression in human HeLa cells at 10 nM after 24 hrs by Western blot analysis; format: functional, cell-based; in short: as §2
HeLa [24] = assay: Antiproliferative activity against human HeLa cells assessed as inhibition of cell growth; format: functional, cell-based; in short: as §5
Bos taurus [25] = species: Bos taurus; assay: Inhibition of [3H]colchicine binding to bovine brain tubulin at 5 uM relative to control; in short: as §1

With `CCOc1ccc2c(C(=O)c3cc(OC)c(OC)c(OC)c3)c(N)oc2c1` the inhibition (Bos taurus [1]) was 86%, the Activity (HeLa [2]) was “Dose-dependent effect” and the Activity (HeLa [3]) was “Active”. The Activity (HUVEC [4]) was “Active”, the Activity (HeLa [5]) was “Active” and the “Ratio IC50” value (Jurkat) was 3. The Activity (HeLa [6]) was “Active”, the IC50 (SEM cells) was 0.31 nM and the Activity (HUVEC [7]) was “Active”. The Activity (HeLa [8]) was “Active”, the Activity (HeLa [9]) was 23.53% and the Activity [10] was “Non-Toxic”. For the same molecule, the Activity (HUVEC [11]) was “Active”, the Activity (HUVEC [12]) was “Active” and the IC50 (HL-60) was 2.7 nM. It also gave an IC50 (Daoy) of 0.005 nM, an Activity (HeLa [13]) of 45.3% and a GI50 [14] of over 10000 nM. For the same molecule, the Activity (HeLa [15]) was “Active”, the Activity (EO771) was “Dose-dependent effect” and the GI50 [16] was over 10000 nM. For the same molecule, the Activity (HeLa [17]) was “Active”, the Activity (HeLa [18]) was 24.3% and the Activity (HeLa [19]) was “Active”. It also gave a viability at 0.01 µM (HeLa [20]) of 31.3%, a GI50 [21] of 15.6 nM and an Activity (HeLa [22]) of 14.77%. For the same molecule, the Activity (HeLa [23]) was “Active”, the IC50 (HeLa [24]) was 2.8 nM and the inhibition (Bos taurus [25]) was 99%.
